Measured values from publication PMC3509950 (Journal of nuclear medicine : official publication, Society …, 2012).

How the values were obtained:
[1] = Plasma kinetics of FAA during 5-min intravenous infusion in unanesthetized mice; assay type: in vivo, C57BL/6J male mice; details: for plasma area under the curve: 5-min intravenous infusion, mice
Outline: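 Male C57BL/6J mice, 2–3 mo, unanesthetized after 3 h recovery at 37°C. Test compound (0.3 or 1.6 nmol per mouse) in HEPES–fatty acid-free BSA (50 mg/mL, pH 7.4) was infused intravenously at variable rate for 5 min. Arterial plasma was sampled at 0–4.9 min, Folch-extracted, pentafluorobenzyl-derivatized, and analysed by NCI GC/MS against a 17:0 internal standard. AUC was derived by trapezoidal integration; n = 2–3.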

[2] = Incorporation of infused FAA into brain lipids of unanesthetized mice; assay type: in vivo, C57BL/6J male mice

O=C(O)CCC/C=C\C/C=C\C/C=C\C/C=C\CCCCCF [FAA, 20-Fluoroarachidonic Acid]
FAA concentration in plasma over time ([1]; 0.3 or 1.6 nmol infused intravenously over 5 min, Fig. 1): increased over time in a dose-dependent manner
plasma area under the curve ([1]; high dose (1.6 nmol)): 236 ± 18.9 nM·h
plasma area under the curve ([1]; low dose (0.3 nmol)): 29.7 ± 21.7 nM·h
FAA concentration within brain phospholipids (rank order) ([2]; both doses, end of 5-min infusion, Fig. 2A): highest in PtdIns and ChoGlp, followed by EtnGlp and PtdSer
incorporation coefficient k*, high versus low infusion dose ([2]; brain lipids, 0.3 vs 1.6 nmol, Fig. 3): lower for the high-infusion dose than for the low-infusion dose
FAA detected in brain UFA, triglyceride and cholesteryl ester fractions ([2]; end of 5-min infusion, mouse brain): < 0.01 nmol/g
